{
  "source": "ChEMBL document CHEMBL3286113",
  "about": "“New potent antibacterial oxazolidinone (MRX-I) with an improved class safety profile” (J Med Chem, 2014)",
  "key": {"Streptococcus pneumoniae [1]": {"system": "Streptococcus pneumoniae", "test": "Antibacterial activity against penicillin-resistant Streptococcus pneumoniae isolate 0613 in po dosed mouse systemic infection model", "type": "functional", "settings": "isolate 0613, po; call rule not given here"}, "Streptococcus pneumoniae [2]": {"system": "Streptococcus pneumoniae", "test": "Antibacterial activity against penicillin-sensitive Streptococcus pneumoniae isolate 0806", "type": "functional"}, "Rattus norvegicus [3]": {"system": "Rattus norvegicus", "test": "Toxicity in female rat assessed as effect on platelet count at 100 mg/kg/day, po bid administered for 4 weeks (reference value: 654.6 x 10^9/L)", "type": "organism-based", "design": "route oral", "settings": "in vivo, 672 h"}, "Rattus norvegicus [4]": {"system": "Rattus norvegicus", "test": "Toxicity in female rat assessed as effect on hemoglobin level at 100 mg/kg/day, po bid administered for 4 weeks (reference value: 141.8 g/L)", "type": "organism-based", "design": "route oral", "settings": "in vivo, 672 h"}, "Rattus norvegicus [5]": {"system": "Rattus norvegicus", "test": "Toxicity in female rat assessed as effect on mean corpuscular volume at 20 mg/kg/day, po bid administered for 4 weeks (reference value: 53.72 fL)", "type": "organism-based", "design": "route oral", "settings": "in vivo, 672 h"}, "Rattus norvegicus [6]": {"system": "Rattus norvegicus", "test": "Toxicity in female rat assessed as effect on WBC count at 20 mg/kg/day, po bid administered for 4 weeks (reference value: 3.66 x 10^9/L)", "type": "organism-based", "design": "route oral", "settings": "in vivo, 672 h"}, "Staphylococcus aureus [7]": {"system": "Staphylococcus aureus", "test": "Antibacterial activity against methicillin-resistant Staphylococcus aureus isolate 0612", "type": "functional"}, "[8]": {"test": "Cmax in male rat at 45 mg/kg, po", "type": "ADME, organism-based", "design": "dose 45 mg/kg, route oral", "settings": "in vivo"}, "[9]": {"test": "Clastogenicity in CHL cells assessed as induction of structural chromosomal aberration at 50 to 400 ug/mL measured over 6 hrs in absence of metabolic activation", "type": "toxicity, cell-based, Cricetulus griseus", "settings": "chinese hamster", "procedure,_shortened": "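Chinese hamster lung cells scored for structural chromosome aberrations with or without metabolic activation. Exposure was 50–400 μg/mL over 6 h, or 25–200 μg/mL over 24 h.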"}, "[10]": {"test": "Elimination half life in human at 900 mg, po administered as single dose at 30 mins post fat meal", "type": "ADME, organism-based", "settings": "in vivo, read-out: beta t1/2 (converted)", "procedure,_shortened": "(§1)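 Crossover study in 12 subjects (six of each sex). Each got a single oral 900 mg dose either fasted or 30 min after a fat-containing meal.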"}, "Staphylococcus aureus [11]": {"system": "Staphylococcus aureus", "test": "Antibacterial activity against Staphylococcus aureus", "type": "functional"}, "Rattus norvegicus [12]": {"system": "Rattus norvegicus", "test": "Toxicity in female rat assessed as effect on mean corpuscular volume at 100 mg/kg/day, po bid administered for 4 weeks (reference value: 53.72 fL)", "type": "organism-based", "design": "route oral", "settings": "in vivo, 672 h"}, "Staphylococcus aureus [13]": {"system": "Staphylococcus aureus", "test": "Antibacterial activity against methicillin-resistant Staphylococcus aureus by agar dilution method", "type": "functional", "procedure,_shortened": "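MIC determined by agar dilution across S. aureus/MRSA isolates; MIC90 is the concentration inhibiting 90% of strains tested.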"}, "Homo sapiens [14]": {"system": "Homo sapiens", "test": "Toxicity in human at 600 to 800 mg, po administered as single dose with meal on day 1 and day 15 followed by bid with meal on day 2 to day 14 measured during compound treatment", "type": "organism-based", "settings": "in vivo"}, "Staphylococcus aureus [15]": {"system": "Staphylococcus aureus", "test": "Antibacterial activity against methicillin-resistant Staphylococcus aureus isolate 0605 in po dosed mouse thigh infection model", "type": "functional, organism-based", "settings": "Thigh muscle"}, "Rattus norvegicus [16]": {"system": "Rattus norvegicus", "test": "Toxicity in rat assessed as mortality at 20 to 300 mg/kg, po bid administered for 4 weeks measured on day 1 to day 28", "type": "organism-based", "design": "dose 20-300 mg/kg, route oral", "settings": "in vivo, 672 h", "procedure,_shortened": "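Rats, 10 per gender per group, given drug orally twice daily at 20, 100 and 200/300 mg/kg/day for 4 weeks, then a 4-week recovery period. The top dose of 200 mg/kg/day was raised to 300 mg/kg/day on day 15. The comparator was dosed the same way at 100 and 200 mg/kg/day. Monitoring covered mortality, body weight, hematology and bone marrow, with blood taken for TK on days 1, 14 and 28.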"}, "Rattus norvegicus [17]": {"system": "Rattus norvegicus", "test": "Acute toxicity in rat administered as single dose", "type": "organism-based", "settings": "in vivo"}, "Homo sapiens [18]": {"system": "Homo sapiens", "test": "Toxicity in human assessed as change in platelet count at 600 to 800 mg, po administered as single dose with meal on day 1 and day 15 followed by bid with meal on day 2 to day 14 measured during compound treatment", "type": "organism-based", "settings": "in vivo"}, "Rattus norvegicus [19]": {"system": "Rattus norvegicus", "test": "Toxicity in female rat assessed as effect on platelet count at 20 mg/kg/day, po bid administered for 4 weeks (reference value: 654.6 x 10^9/L)", "type": "organism-based", "design": "route oral", "settings": "in vivo, 672 h"}, "[20]": {"test": "Clastogenicity in CHL cells assessed as induction of structural chromosomal aberration at 25 to 200 ug/mL measured over 24 hrs in absence of metabolic activation", "type": "toxicity, cell-based, Cricetulus griseus", "settings": "chinese hamster", "procedure,_shortened": "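Chromosomal aberration test in Chinese hamster lung cells, run with and without metabolic activation. Exposure was 50−400 μg/mL for 6 h or 25−200 μg/mL for 24 h, and structural chromosome aberrations were scored.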"}, "Enterococcus faecalis": {"system": "Enterococcus faecalis", "test": "Antibacterial activity against vancomycin-sensitive/high-level gentamycin-resistant Enterococcus faecalis isolate HH22", "type": "functional", "settings": "EnGen0297"}, "Streptococcus pneumoniae [21]": {"system": "Streptococcus pneumoniae", "test": "Bactericidal activity against penicillin-resistant Streptococcus pneumoniae", "type": "functional"}, "Rattus norvegicus [22]": {"system": "Rattus norvegicus", "test": "Drug uptake in rat at 20 to 300 mg/kg/day, po bid administered for 4 weeks measured after day 28", "type": "ADME, organism-based", "design": "route oral", "settings": "in vivo, 672 h", "procedure,_shortened": "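Rats, 10 per sex per group, dosed orally twice daily at 20, 100 and 200 mg/kg/day for 4 weeks, then a 4-week recovery. The top dose was raised to 300 mg/kg/day on day 15. Toxicokinetic blood samples were drawn on days 1, 14 and 28.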"}, "[23]": {"test": "Tmax in female rat at 45 mg/kg, po", "type": "ADME, organism-based", "design": "dose 45 mg/kg, route oral", "settings": "in vivo", "procedure,_shortened": "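Male and female rats received single oral doses of 5, 15 or 45 mg/kg, with 5 mg/kg iv as a reference arm. Tmax was read from the plasma concentration–time profile for each gender.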"}, "[24]": {"test": "Cmax in human at 900 mg, po administered as single dose at 30 mins post fat meal", "type": "ADME, organism-based", "design": "dose 900 mg, route oral", "settings": "in vivo", "procedure,_shortened": "as §1"}, "[25]": {"test": "AUC (0 to infinity) in fasted human at 600 mg, po administered as single dose", "type": "ADME, organism-based", "design": "dose 600 mg, route oral, time infinity", "settings": "plasma", "procedure,_shortened": "(§2)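 Single-dose, three-period Latin-square crossover in 12 healthy volunteers (6 of each gender). Each received single oral 300, 600 and 900 mg doses under fasting conditions, with a 1-week washout between doses. PK parameters, including AUC0−inf, came from a noncompartmental model.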"}, "[26]": {"test": "Cmax in male rat at 5 mg/kg, po", "type": "ADME, organism-based", "design": "dose 5 mg/kg, route oral", "settings": "in vivo"}, "[27]": {"test": "AUC (0 to infinity) in fasted human at 900 mg, po administered as single dose", "type": "ADME, organism-based", "design": "dose 900 mg, route oral, time infinity", "settings": "plasma", "procedure,_shortened": "as §2"}, "[28]": {"test": "Cmax in human at 800 mg, po administered as single dose with meal measured on day 15", "type": "ADME, organism-based", "design": "dose 800 mg, route oral", "settings": "in vivo", "procedure,_shortened": "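Randomized, double-blind, placebo-controlled multiple-dose study in 32 healthy subjects, half male and half female. Each dose was taken with a meal, at 600 or 800 mg, 28 doses over 15 days. A single dose on days 1 and 15 gave full PK; BID (Q12h) dosing ran on days 2–14.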"}, "Cytochrome P450 3A4": {"target": "Cytochrome P450 3A4 (Homo sapiens, UniProt P08684)", "sequence (P08684 whole entry)": "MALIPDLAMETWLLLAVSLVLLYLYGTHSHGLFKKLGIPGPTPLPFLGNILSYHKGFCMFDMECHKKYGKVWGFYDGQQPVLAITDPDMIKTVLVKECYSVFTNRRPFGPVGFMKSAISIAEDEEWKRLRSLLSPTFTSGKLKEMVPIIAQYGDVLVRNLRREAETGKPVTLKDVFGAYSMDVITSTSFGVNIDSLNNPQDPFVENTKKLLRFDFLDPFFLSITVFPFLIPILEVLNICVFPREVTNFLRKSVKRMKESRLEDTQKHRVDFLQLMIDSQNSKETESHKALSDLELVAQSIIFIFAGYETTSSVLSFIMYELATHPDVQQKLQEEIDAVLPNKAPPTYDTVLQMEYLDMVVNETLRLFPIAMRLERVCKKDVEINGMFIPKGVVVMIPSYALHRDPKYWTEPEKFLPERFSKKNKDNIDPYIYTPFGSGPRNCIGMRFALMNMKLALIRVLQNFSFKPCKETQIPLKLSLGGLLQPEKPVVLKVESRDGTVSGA", "test": "Inhibition of CYP3A4 (unknown origin) at 1 to 200 uM", "type": "ADME"}, "[29]": {"test": "AUC (0 to t) in female rat at 15 mg/kg, po", "type": "ADME, organism-based", "design": "dose 15 mg/kg, route oral", "settings": "plasma", "procedure,_shortened": "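Rat PK by gender, with single oral doses of 5, 15 and 45 mg/kg and an iv dose of 5 mg/kg. Tmax, Cmax, T1/2 and AUC0−t were reported per gender.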"}, "[30]": {"test": "Tmax in human at 600 mg, po administered as single dose with meal measured on day 15", "type": "ADME, organism-based", "settings": "in vivo", "procedure,_shortened": "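Randomized, double-blind, placebo-controlled multiple-dose study in 32 healthy subjects, half male and half female. Dosing was 600 or 800 mg orally with a meal, 28 doses over 15 days. A single dose was given on days 1 and 15 for full PK, with Q12h (BID) dosing on days 2−14.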"}},
  "data": [
    {"smiles": "O=C1C=CN(c2c(F)cc(N3C[C@H](CNc4ccon4)OC3=O)c(F)c2F)CC1", "note": "[CONTEZOLID]", "values": [
      {"measurement": "ED50", "setting": "Streptococcus pneumoniae [1]", "result": 10.5, "unit": "mg/kg"},
      {"measurement": "MIC", "setting": "Streptococcus pneumoniae [2]", "result": 2, "unit": "µg/mL"},
      {"measurement": "Activity", "setting": "Rattus norvegicus [3]", "result": 636.2, "unit": "×10⁹ /L"},
      {"measurement": "Activity", "setting": "Rattus norvegicus [4]", "result": 134.8, "unit": "g/L"},
      {"measurement": "Activity", "setting": "Rattus norvegicus [5]", "result": 54.52, "unit": "fL"},
      {"measurement": "Activity", "setting": "Rattus norvegicus [6]", "result": 4.5, "unit": "×10⁹ /L"},
      {"measurement": "MIC", "setting": "Staphylococcus aureus [7]", "result": 2, "unit": "µg/mL"},
      {"measurement": "Cmax", "setting": "[8]", "result": 27800, "unit": "ng/mL"},
      {"measurement": "Activity", "setting": "[9]", "result": "Non-toxic"},
      {"measurement": "half-life", "setting": "[10]", "result": 2.7, "unit": "h"},
      {"measurement": "MIC", "setting": "Staphylococcus aureus [11]", "result": 2, "unit": "µg/mL"},
      {"measurement": "Activity", "setting": "Rattus norvegicus [12]", "result": 54.78, "unit": "fL"},
      {"measurement": "MIC50", "setting": "Staphylococcus aureus [13]", "result": 0.5, "unit": "µg/mL"},
      {"measurement": "MIC90", "setting": "Staphylococcus aureus [13]", "result": 0.5, "unit": "µg/mL"},
      {"measurement": "Activity", "setting": "Homo sapiens [14]", "result": "Non-toxic"},
      {"measurement": "Activity", "setting": "Staphylococcus aureus [15]", "result": "Dose-dependent effect"},
      {"measurement": "Activity", "setting": "Rattus norvegicus [16]", "result": "Non-toxic"},
      {"measurement": "Activity", "setting": "Rattus norvegicus [17]", "result": 5000, "unit": "mg/kg"},
      {"measurement": "Activity", "setting": "Homo sapiens [18]", "result": "Non-toxic"},
      {"measurement": "Activity", "setting": "Rattus norvegicus [19]", "result": 638.2, "unit": "×10⁹ /L"},
      {"measurement": "Activity", "setting": "[20]", "result": "Non-toxic"},
      {"measurement": "MIC", "setting": "Enterococcus faecalis", "result": 2, "unit": "µg/mL"},
      {"measurement": "MIC50", "setting": "Streptococcus pneumoniae [21]", "result": 0.5, "unit": "µg/mL"},
      {"measurement": "MIC90", "setting": "Streptococcus pneumoniae [21]", "result": 0.5, "unit": "µg/mL"},
      {"measurement": "Drug uptake", "setting": "Rattus norvegicus [22]", "result": "Not Active"},
      {"measurement": "Tmax", "setting": "[23]", "result": 1.67, "unit": "h"},
      {"measurement": "Cmax", "setting": "[24]", "result": 42300, "unit": "ng/mL"},
      {"measurement": "AUC(0-inf)", "setting": "[25]", "result": 48300, "unit": "ng·h/mL"},
      {"measurement": "Cmax", "setting": "[26]", "result": 4600, "unit": "ng/mL"},
      {"measurement": "AUC(0-inf)", "setting": "[27]", "result": 59200, "unit": "ng·h/mL"},
      {"measurement": "Cmax", "setting": "[28]", "result": 26400, "unit": "ng/mL"},
      {"measurement": "inhibition (INH)", "setting": "Cytochrome P450 3A4", "result": "Not Active"},
      {"measurement": "AUC(0-t)", "setting": "[29]", "result": 64700, "unit": "ng·h/mL"},
      {"measurement": "Tmax", "setting": "[30]", "result": 0.6, "unit": "h"}
    ]}
  ]
}
